The text below walks through data of ChEMBL document CHEMBL4024768, “Discovery and Optimization of Thiazolidinyl and Pyrrolidinyl Derivatives as Inhaled PDE4 Inhibitors for Respiratory Diseases” (J Med Chem, 2017).

The target in data set [1] is Dual specificity calcium/calmodulin-dependent 3',5'-cyclic nucleotide phosphodiesterase 1A (Homo sapiens, UniProt P54750). The data set can be described thus: Inhibition of human recombinant PDE1A expressed insect sf9 cells by radiometric assay. An outline of the steps:
(§1)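 Human recombinant PDEs expressed in Sf9 cells, except PDE6 purified from bovine retina. Radiometric two-step method, modified from Thompson and Appleman. Five concentrations in duplicate, starting at 30 μM with 1:10 serial dilution, 1% final DMSO.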

Data set [2] is described as follows: Protein binding in human plasma at 5 uM after 5 hrs by LC-MS/MS analysis. Particulars: read-out: PPB (converted); call rule not given here. Type of data set: ADME, cell-free.
A short description of data set [3]: Inhibition of PDE4 in human U937 cell lysates assessed as residual cAMP after 2.5 mins by LANCE assay.
Data set [4] is described as follows: Apparent permeability across apical to basolateral side in human Caco2 cells at 10 uM after 2 hrs by LC-MS/MS analysis. Type of data set: ADME, cell-based. To be noted: Caco-2.
Data set [5] can be described thus: Apparent permeability across basolateral to apical side in human Caco2 cells at 10 uM after 2 hrs by LC-MS/MS analysis. It counts as ADME, cell-based. Particulars: Caco-2.
Data set [6] can be described thus: Intrinsic clearance in human liver microsomes at 1 uM measured after 60 mins in presence NADPH by LC-MS/MS analysis. It counts as ADME, microsome. To be noted: read-out: CLH. Summed up: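 Compound at 1 μM with human liver microsomes (0.8 mg protein/mL) in Dulbecco's buffer pH 7.4, 1 mM NADPH, 37 °C, in duplicate. Sampled at 0, 5, 10, 20, 30 and 60 min, quenched with ice-cold acetonitrile, and unchanged compound measured by LC−MS/MS. No-NADPH controls; midazolam (1 μM) as phase I control.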

A short description of data set [7]: Intrinsic clearance in human hepatocytes assessed per million cells at 1 uM measured after 90 mins by LC-MS/MS analysis. Type of data set: ADME, cell-based, Hepatocyte. To be noted: read-out: CLH. An outline of the steps: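 Compound at 1 μM with hepatocytes (1 million cells/mL) in Leibovitz L-15 at 37 °C, in duplicate. Sampled at 0, 10, 20, 30, 60 and 90 min, quenched with ice-cold acetonitrile, centrifuged, and unchanged compound measured by LC−MS/MS. Included 7-ethoxycoumarin and 7-hydroxycoumarin activity controls and cell-free medium controls.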

The nature of data set [8]: Metabolic stability in human lung S9 fraction assessed as compound remaining at 1 uM measured after 60 mins in presence of NADPH by LC-MS/MS analysis. Particulars: read-out: Stability. It counts as ADME.
Data set [9] is described as follows: Stability in human hepatocytes assessed as parent compound remaining at 10 uM after 60 mins by LC-MS/MS analysis. Type of data set: ADME, cell-based, Hepatocyte. Particulars: read-out: Stability. Summed up:
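Pooled mixed-sex cryopreserved human hepatocytes (1 million cells/mL) in Leibovitz L-15 at 37 °C, compound at 10 μM in duplicate. Sampled at 0 and 60 min. Protein-free supernatant evaporated under nitrogen, reconstituted in mobile phase and analysed by LC−MS/MS. Cell-free medium incubation for 60 min as control.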

In data set [10] the test system is Lung. The data set can be described thus: Cmax in Sprague-Dawley rat lung at 1 umol/kg, it administered as micronized powder measured up to 24 hrs post dose by electrospray LC-MS analysis. Particulars: in vivo, inhaled_or_intranasal. Type of data set: ADME, tissue-based. Also noted: dose 1 umol/kg. Summed up:
(§2)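 Sprague-Dawley rats (250−400 g) dosed intratracheally with micronized dry powder blended with coarse lactose, delivered by insufflator under isoflurane anaesthesia. Blood collected in heparinized tubes and spun at 1200g for 15 min. Lung sampled at 0.25, 1, 2, 4, 8, 16 and 24 h, n = 3 per time point.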

In data set [11] the test system is Lung. The data set can be described thus: AUClast in Sprague-Dawley rat lung at 1 umol/kg, it administered as micronized powder measured up to 24 hrs post dose by electrospray LC-MS analysis. Type of data set: ADME, tissue-based. Particulars: in vivo, inhaled_or_intranasal. Summed up:
as §2

Data set [12] in a line: Half life in Sprague-Dawley rat lung at 1 umol/kg, it administered as micronized powder measured up to 24 hrs post dose by electrospray LC-MS analysis. Particulars: inhaled or intranasal. It counts as ADME, tissue-based. An outline of the steps: as §2
Data set [13] relates to Plasma. The data set is described as follows: Cmax in Sprague-Dawley rat plasma at 1 umol/kg, it administered as micronized powder measured up to 24 hrs post dose by electrospray LC-MS analysis. Type of data set: ADME, cell-free. More on the design: dose 1 umol/kg. To be noted: inhaled_or_intranasal. An outline of the steps: as §2
Data set [14] is described as follows: Ratio of drug uptake in Sprague-Dawley rat lung to plasma at 1 umol/kg, it administered as micronized powder measured up to 8 hrs post dose by electrospray LC-MS analysis. It counts as ADME. To be noted: other tissue, inhaled_or_intranasal.
For data set [15], the system named is Plasma. The data set is described as follows: AUClast in Sprague-Dawley rat plasma at 1 umol/kg, it administered as micronized powder measured up to 24 hrs post dose by electrospray LC-MS analysis. To be noted: inhaled_or_intranasal. It counts as ADME, cell-free. An outline of the steps: as §2
Data set [16] is described as follows: MRTlast in Sprague-Dawley rat plasma at 1 umol/kg, it administered as micronized powder measured up to 24 hrs post dose by electrospray LC-MS analysis. It counts as ADME, cell-free. Particulars: inhaled or intranasal. Summed up: as §2
Data set [17] concerns the target 3',5'-cyclic-AMP phosphodiesterase 4B (Homo sapiens, UniProt Q07343). The data set is described as follows: Inhibition of human recombinant PDE4B expressed insect sf9 cells by radiometric assay. Summed up: as §1
Data set [18] deals with cGMP-specific 3',5'-cyclic phosphodiesterase (Homo sapiens, UniProt O76074). The data set can be described thus: Inhibition of human recombinant PDE5A expressed insect sf9 cells by radiometric assay. An outline of the steps: as §1
Data set [19] deals with High affinity 3',5'-cyclic-AMP phosphodiesterase 7A (Homo sapiens, UniProt Q13946). The data set can be described thus: Inhibition of human recombinant PDE7A expressed insect sf9 cells by radiometric assay. An outline of the steps:
as §1

Data set [20] deals with cAMP and cAMP-inhibited cGMP 3',5'-cyclic phosphodiesterase 10A (Homo sapiens, UniProt Q9Y233). The data set can be described thus: Inhibition of human recombinant PDE10A2 expressed insect sf9 cells by radiometric assay. An outline of the steps:
as §1

Data set [21] has as its target Dual 3',5'-cyclic-AMP and -GMP phosphodiesterase 11A (Homo sapiens, UniProt Q9HCR9). The data set can be described thus: Inhibition of human recombinant PDE11A4 expressed insect sf9 cells by radiometric assay. Summed up: as §1
In data set [22] the target is Voltage-gated inwardly rectifying potassium channel KCNH2 (Homo sapiens, UniProt Q12809). The data set can be described thus: Inhibition of human ERG at 1 uM.
The target in data set [23] is Cytochrome P450 3A4 (Homo sapiens, UniProt P08684). The data set can be described thus: Binding affinity to human liver microsomes CYP3A4 at 1 uM. It counts as ADME. Summed up:
(§3)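 Off-target screening panel of about 400 receptors, enzymes and ion channels, run at 1 μM. Result expressed as % binding.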

Data set [24] concerns the target T1, Amine oxidase [flavin-containing] A (Homo sapiens, UniProt P21397).
T1 sequence (P21397 whole entry): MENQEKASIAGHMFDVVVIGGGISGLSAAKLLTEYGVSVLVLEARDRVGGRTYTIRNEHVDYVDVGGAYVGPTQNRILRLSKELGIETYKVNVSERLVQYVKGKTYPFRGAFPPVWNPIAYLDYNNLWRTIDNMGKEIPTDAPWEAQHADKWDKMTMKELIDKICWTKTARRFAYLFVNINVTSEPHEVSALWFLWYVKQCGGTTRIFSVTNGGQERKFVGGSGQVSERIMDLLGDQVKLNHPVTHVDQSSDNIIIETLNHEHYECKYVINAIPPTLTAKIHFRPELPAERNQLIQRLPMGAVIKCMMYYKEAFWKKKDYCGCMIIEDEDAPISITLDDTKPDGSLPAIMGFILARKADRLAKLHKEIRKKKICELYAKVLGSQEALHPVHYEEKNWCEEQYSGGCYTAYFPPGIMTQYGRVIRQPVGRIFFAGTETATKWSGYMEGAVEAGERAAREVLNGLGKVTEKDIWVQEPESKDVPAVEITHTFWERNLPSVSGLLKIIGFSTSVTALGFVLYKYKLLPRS
The data set can be described thus: Binding affinity to human monoamine oxidase A at 1 uM. Summed up: as §3

Chain of High affinity 3',5'-cyclic-AMP phosphodiesterase 7A (Q13946 whole entry): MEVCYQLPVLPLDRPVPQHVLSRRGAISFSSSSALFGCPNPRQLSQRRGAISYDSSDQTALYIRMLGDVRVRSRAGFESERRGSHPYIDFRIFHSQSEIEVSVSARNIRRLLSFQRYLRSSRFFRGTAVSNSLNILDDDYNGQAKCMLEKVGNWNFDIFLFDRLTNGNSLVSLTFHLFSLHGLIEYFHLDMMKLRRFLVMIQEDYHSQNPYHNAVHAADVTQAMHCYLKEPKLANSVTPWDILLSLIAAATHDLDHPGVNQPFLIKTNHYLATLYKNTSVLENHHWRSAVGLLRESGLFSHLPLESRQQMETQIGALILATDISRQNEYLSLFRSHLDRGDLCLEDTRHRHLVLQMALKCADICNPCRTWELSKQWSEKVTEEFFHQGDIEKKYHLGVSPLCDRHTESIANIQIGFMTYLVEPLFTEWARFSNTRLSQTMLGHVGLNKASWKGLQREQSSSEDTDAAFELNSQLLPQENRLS
Chain of 3',5'-cyclic-AMP phosphodiesterase 4B (Q07343 whole entry): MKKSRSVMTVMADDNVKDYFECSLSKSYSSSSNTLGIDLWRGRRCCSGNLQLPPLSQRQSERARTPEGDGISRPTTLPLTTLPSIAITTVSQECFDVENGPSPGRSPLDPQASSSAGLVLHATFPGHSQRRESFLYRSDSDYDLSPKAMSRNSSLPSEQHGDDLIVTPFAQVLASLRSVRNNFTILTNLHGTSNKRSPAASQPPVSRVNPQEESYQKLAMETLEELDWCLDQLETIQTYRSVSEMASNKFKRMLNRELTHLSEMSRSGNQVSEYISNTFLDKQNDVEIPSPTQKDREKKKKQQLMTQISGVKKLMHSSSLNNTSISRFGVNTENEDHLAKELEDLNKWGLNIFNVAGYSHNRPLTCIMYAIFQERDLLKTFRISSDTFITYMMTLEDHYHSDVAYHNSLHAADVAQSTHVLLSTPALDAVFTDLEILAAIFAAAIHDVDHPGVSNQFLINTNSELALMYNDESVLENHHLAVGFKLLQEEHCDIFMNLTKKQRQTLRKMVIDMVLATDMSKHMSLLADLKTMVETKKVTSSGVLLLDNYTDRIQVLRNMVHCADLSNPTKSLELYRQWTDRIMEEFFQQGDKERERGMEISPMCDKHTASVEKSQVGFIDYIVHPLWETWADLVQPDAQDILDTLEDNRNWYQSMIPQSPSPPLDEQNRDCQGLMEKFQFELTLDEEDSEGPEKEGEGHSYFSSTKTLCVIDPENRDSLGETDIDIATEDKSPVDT
Chain of Dual specificity calcium/calmodulin-dependent 3',5'-cyclic nucleotide phosphodiesterase 1A (P54750 whole entry): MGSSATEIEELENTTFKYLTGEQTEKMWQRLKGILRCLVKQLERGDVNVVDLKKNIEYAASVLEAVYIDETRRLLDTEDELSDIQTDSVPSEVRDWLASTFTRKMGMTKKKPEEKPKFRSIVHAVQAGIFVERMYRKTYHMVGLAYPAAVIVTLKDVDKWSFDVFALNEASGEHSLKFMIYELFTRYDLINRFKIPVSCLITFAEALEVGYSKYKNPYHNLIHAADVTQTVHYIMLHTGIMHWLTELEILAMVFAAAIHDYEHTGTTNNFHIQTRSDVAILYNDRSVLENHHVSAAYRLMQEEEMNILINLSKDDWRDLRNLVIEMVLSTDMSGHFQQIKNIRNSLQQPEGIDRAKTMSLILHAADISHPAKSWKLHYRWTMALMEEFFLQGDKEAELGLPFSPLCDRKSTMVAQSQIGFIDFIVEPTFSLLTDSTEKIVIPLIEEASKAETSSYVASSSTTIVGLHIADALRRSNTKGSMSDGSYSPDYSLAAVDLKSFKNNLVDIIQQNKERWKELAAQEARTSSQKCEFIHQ
Chain of cAMP and cAMP-inhibited cGMP 3',5'-cyclic phosphodiesterase 10A (Q9Y233 whole entry): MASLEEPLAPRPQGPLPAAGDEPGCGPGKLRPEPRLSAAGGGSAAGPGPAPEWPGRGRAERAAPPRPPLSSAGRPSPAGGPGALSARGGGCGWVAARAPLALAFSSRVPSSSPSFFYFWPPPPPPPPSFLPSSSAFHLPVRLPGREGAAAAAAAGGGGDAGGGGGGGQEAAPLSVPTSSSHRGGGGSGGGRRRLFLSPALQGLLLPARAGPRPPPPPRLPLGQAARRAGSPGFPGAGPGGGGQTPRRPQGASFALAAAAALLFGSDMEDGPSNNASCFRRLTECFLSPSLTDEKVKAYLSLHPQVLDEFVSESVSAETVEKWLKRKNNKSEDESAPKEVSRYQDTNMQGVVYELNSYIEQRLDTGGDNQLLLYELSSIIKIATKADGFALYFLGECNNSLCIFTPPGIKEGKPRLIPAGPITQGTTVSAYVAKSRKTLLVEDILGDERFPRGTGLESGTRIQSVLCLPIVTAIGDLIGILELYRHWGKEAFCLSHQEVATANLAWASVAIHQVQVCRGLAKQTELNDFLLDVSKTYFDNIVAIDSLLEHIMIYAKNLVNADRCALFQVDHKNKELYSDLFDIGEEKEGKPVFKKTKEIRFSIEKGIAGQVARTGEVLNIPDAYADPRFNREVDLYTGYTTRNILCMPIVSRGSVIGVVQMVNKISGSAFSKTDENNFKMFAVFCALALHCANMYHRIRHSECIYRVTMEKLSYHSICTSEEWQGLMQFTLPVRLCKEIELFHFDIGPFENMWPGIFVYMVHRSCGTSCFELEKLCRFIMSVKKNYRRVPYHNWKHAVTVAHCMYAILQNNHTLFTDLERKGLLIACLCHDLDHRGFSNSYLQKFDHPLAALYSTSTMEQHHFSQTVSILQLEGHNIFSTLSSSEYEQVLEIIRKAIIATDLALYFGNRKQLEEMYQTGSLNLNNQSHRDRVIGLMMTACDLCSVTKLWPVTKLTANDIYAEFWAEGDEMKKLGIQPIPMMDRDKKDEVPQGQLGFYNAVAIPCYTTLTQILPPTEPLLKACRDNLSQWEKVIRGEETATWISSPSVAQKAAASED
Chain of Cytochrome P450 3A4 (P08684 whole entry): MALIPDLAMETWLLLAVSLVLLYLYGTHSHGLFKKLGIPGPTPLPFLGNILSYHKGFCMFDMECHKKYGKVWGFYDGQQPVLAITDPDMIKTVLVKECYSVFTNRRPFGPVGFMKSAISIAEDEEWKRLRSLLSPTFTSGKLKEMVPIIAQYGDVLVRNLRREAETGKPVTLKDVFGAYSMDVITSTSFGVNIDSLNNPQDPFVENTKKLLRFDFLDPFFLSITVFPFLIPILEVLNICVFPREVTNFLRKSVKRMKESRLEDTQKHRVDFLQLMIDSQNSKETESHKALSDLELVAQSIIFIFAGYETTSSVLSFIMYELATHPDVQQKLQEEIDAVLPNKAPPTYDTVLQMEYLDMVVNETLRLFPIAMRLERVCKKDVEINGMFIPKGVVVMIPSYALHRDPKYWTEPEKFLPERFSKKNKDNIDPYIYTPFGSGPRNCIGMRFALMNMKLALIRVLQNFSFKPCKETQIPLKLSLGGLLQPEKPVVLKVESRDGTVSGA
Chain of Dual 3',5'-cyclic-AMP and -GMP phosphodiesterase 11A (Q9HCR9 whole entry): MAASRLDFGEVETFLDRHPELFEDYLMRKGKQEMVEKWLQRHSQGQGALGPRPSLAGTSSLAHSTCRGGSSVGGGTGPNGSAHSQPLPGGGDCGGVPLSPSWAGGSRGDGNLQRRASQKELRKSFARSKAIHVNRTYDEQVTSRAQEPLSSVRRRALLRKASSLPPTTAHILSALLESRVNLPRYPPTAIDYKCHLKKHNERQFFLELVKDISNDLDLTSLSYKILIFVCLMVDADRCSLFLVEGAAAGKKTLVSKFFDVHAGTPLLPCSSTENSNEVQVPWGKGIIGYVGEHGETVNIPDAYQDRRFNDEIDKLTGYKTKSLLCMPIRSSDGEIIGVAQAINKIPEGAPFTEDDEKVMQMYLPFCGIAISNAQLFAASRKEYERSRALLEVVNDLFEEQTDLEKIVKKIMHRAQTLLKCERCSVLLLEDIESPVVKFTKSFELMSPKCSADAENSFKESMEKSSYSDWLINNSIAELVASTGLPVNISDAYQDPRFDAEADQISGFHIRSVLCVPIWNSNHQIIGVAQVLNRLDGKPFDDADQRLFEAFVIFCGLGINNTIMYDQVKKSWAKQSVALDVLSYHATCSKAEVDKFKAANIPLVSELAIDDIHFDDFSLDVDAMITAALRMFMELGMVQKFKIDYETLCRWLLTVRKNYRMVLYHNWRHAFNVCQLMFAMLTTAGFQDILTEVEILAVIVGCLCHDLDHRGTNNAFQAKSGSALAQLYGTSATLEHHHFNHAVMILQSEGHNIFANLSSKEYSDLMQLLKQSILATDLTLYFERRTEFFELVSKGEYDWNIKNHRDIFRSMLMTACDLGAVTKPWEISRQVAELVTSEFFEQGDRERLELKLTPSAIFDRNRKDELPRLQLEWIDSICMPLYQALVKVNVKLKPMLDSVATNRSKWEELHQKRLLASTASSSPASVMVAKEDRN

As for `CN(C)C(=O)c1cccc(S(=O)(=O)N2CCC[C@H]2C(=O)O[C@@H](Cc2c(Cl)c[n+]([O-])cc2Cl)c2ccc(OC(F)F)c(OCC3CC3)c2)c1` (relative stereo), the 50% inhibitory concentration (IC50) in [1] was found to be 25.6 µM; in [3], 0.0378 nM; in data set [17] it was 0.0881 nM; in data set [18], 13.9 µM; in data set [19], 3.46 µM; in data set [20], 4.03 µM. Also, the 50% inhibitory concentration (IC50) in data set [21] was above 30 µM. The fraction unbound at 5 h, 5 µM in data set [2] was 0.0035. The Papp A→B at 2 h, 10 µM in data set [4] was found to be 0.48 ×10⁻⁶ cm/s. For the same compound, the Papp B→A at 2 h, 10 µM in data set [5] was 10.2 ×10⁻⁶ cm/s. Further, the microsomal CLint at 1 µM in [6] is 591 µL/min/mg. The hepatocyte CLint at 1 µM in data set [7] came to 95.5 µL/min/1e6 cells. Further, the remaining at 1 h, 1 µM in data set [8] came out at 71.1%. Also, the remaining at 1 h, 10 µM in [9] worked out at 78%. For the same compound, the Cmax in [10] was determined as 16.24 nmol/g; in [13], 20.65 pmol/g. Also, the AUClast in data set [11] stood at 49.65 nmol·h/g; in data set [15] it was 33.27 pmol·h/g. In addition, in data set [12], the half-life is 5.18 h. The Ratio in data set [14] amounted to 2261. The compound also showed an MRT last at 24 h in [16] of 1.08 h. For the same compound, the “inhibition (INH)” value in data set [22] was “Not Active”. For the same compound, the Activity in [23] amounted to 73%; in data set [24] it was 76%.

On to `CN(C)C(=O)c1cccc(S(=O)(=O)N2CCS[C@H]2C(=O)O[C@@H](Cc2c(Cl)c[n+]([O-])cc2Cl)c2ccc(OC(F)F)c(OCC3CC3)c2)c1`, for which the IC50 in data set [1] was 7.4 µM; in data set [3], 0.053 nM; in data set [17], 0.0278 nM; in [18], 4.61 µM; in data set [19], 0.66 µM; in [20], 0.81 µM. Further, the IC50 in data set [21] is above 30 µM. Moreover, in data set [2], the fraction unbound at 5 h, 5 µM is 0.0021. In addition, the Papp A→B at 2 h, 10 µM in data set [4] is 0.42 ×10⁻⁶ cm/s. Besides, in data set [5], the Papp B→A at 2 h, 10 µM amounted to 3.18 ×10⁻⁶ cm/s. In addition, the microsomal CLint at 1 µM in data set [6] worked out at 287 µL/min/mg. Further, the hepatocyte CLint at 1 µM in data set [7] worked out at 82.5 µL/min/1e6 cells. Besides, the remaining at 1 h, 1 µM in data set [8] amounted to 70.2%. Besides, in data set [9], the remaining at 1 h, 10 µM came out at 51%. Also, the results for the Cmax in data set [10] and in data set [13] were 16.06 nmol/g and 9.8 pmol/g, respectively. The AUClast in data set [11] was 65.27 nmol·h/g; in [15] it was 10.38 pmol·h/g. The same compound gave a half-life in data set [12] of 4.39 h. Further, the Ratio in data set [14] was found to be 5152. The compound also yielded an MRT last at 24 h in [16] of 1.33 h. Moreover, in data set [22], the “inhibition (INH)” value is listed as “Not Active”. Besides, the Activity in data set [23] is given as 84%; in data set [24] it was 94%.
